T cruzi inh = blocks replication of Trypanosoma cruzi; inhibition, % (test concentration not listed); T. cruzi beta-gal in NIH3T3, luminescence, 90 h; 300,000 tested, 1.4% active;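 active = mean inhibition across valid replicates above about 55%, limit read from the data; inconclusive = mean below that limit but half or more replicates reach it; inactive = mean below it, under half of replicates reach it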;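 also: signal also drops with host cell toxicity which is not excluded here; 0% = plate median of DMSO wells and 100% = zero luminescence signal; higher percent means less beta-gal luminescence so fewer parasites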
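System: Mouse NIH/3T3 fibroblasts infected with β-gal-expressing T. cruzi Tulahuen C4 | Quantity: NIH/3T3 cells, 5,000 per well | Reagent: 5000 reporter trypomastigotes per well | Dosing: Compound pinned at 50 nL/well, DMSO | Schedule: 3 h host attachment, then at least 90 h co-culture | Detection: GalScreen luminescence, 60 min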
Mdm2 MdmX PPI = inhibitors of human Mdm2/MdmX interaction; O15151+Q00987; SaOS-2 split-luciferase Mdm2/MdmX complementation, luminescence; inhibition, % at 8 µM; 330,000 tested, 3% active;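 active = inhibition of at least 50% at 8 µM in the primary screen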
Target sequence (O15151 whole entry, looked up): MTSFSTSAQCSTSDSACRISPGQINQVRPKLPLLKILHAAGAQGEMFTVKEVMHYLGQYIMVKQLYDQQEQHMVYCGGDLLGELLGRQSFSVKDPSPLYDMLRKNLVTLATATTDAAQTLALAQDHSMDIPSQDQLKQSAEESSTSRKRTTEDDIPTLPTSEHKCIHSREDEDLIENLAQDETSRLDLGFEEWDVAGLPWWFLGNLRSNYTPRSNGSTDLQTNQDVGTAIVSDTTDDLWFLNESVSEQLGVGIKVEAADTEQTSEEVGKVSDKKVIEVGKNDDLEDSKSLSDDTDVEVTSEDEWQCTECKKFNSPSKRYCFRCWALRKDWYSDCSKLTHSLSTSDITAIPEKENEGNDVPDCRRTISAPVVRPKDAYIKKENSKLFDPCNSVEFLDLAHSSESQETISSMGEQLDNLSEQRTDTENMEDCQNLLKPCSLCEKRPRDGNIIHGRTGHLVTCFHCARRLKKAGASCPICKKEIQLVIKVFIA
Target sequence (Q00987 whole entry, looked up): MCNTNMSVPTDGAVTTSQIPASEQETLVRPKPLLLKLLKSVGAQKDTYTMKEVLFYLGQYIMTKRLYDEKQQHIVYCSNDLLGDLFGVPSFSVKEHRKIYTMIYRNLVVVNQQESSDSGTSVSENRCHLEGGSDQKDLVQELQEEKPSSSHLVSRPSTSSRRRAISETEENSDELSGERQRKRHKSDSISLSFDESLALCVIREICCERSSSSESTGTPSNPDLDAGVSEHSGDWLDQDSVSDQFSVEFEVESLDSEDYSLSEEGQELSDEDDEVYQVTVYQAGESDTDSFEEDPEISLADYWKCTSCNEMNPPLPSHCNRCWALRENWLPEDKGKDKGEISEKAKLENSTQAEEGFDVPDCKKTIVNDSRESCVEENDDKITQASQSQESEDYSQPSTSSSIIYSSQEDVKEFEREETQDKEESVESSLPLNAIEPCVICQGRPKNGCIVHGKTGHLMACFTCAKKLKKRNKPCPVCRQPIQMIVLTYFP
CSC inhib = cancer stem cell inhibition | 300,000 tested, 1.1% active | cancer stem cell-like cells viability, luminescence | inhibition, % at 7.5 µM | AID 2717; in the data active = inhibition above about 75%; inconclusive = no clear call, values can overlap the other calls; tested in HMLE shEcad cells
Calb FLC = C. albicans growth modulation with fluconazole; C. albicans CaCi-2 + fluconazole, Alamar Blue growth, 48 h; growth inhibition, % (test concentration not listed); 300,000 tested, 0.57% active;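 active = growth inhibition above about 58% in most replicates, limit read from the data, passing the limit was not always enough; inconclusive = exactly half the replicates above a set limit; inactive = most replicates below a set limit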;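 also: all wells also contain fluconazole at 8 µg/ml as a sub-toxic cotreatment; 0% = median of DMSO wells and 100% = median of geldanamycin control wells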
NLRP3 yeast inh = inhibitors of NALP3 inflammasome in yeast; Yeast reconstituted NLRP3/ASC/caspase-1, beta-gal luminescence, 24 h; inhibition, % at 10 µM; 330,000 tested, 0.39% active; AID 2825;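 active = inhibition of 50% or more; inactive = inhibition below 50%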;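 also: plate controls were induced DMSO wells for no effect and uninduced yeast grown without galactose for full effect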
Beta apoptosis = blocks beta cell apoptosis; INS-1E cytokine-induced death, ATP luminescence, 48 h; percent of positive-control rescue, neutral wells zero; protection from apoptosis, % (no concentration beside the values); 300,000 tested, 0.8% active; AID 435005;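 active = Every replicate reaches about 75%, or at least half do and their mean reaches it too, limit read from the data; inconclusive = At least half of replicates reach the limit but their mean does not; inactive = Under half of replicates reach the limit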;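 also: 0% = cytokine-treated negative control wells and 100% = positive control rescue; higher means more ATP so stronger rescue from cytokine killing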
Mdm2 MdmX conf = human Mdm2/MdmX binding inhibition, confirmed; shares compounds with Mdm2 MdmX PPI; luminescent assay; inhibition, % at 8 µM; 10,000 tested, 55% active; in the data active = inhibition above about 40%
FLuc counter = full-length luciferase inhibition in Mdm2/MdmX counter-screen; shares compounds with Mdm2 MdmX PPI; SaOS-2 full-length luciferase counterscreen, luminescence; inhibition, % at 8 µM; 6,200 tested, 77% active; AID 504607;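 active = mean inhibition at 8 µM reaching about 37%, which flags the compound as non-specific, limit read from the data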;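 also: p53-null SaOS-2 cells with luciferase driven by a doxycycline-inducible promoter; compound on cells about two nights before reading with doxycycline added after day one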
* marks the source's active call; other numbers are inactive results; ? = inconclusive; . = no result given; + = active, no number. The list is not random: actives were taken first. Their share in the collection is about 5.3%.

SMILES | T cruzi inh | Mdm2 MdmX PPI | CSC inhib | Calb FLC | NLRP3 yeast inh | Beta apoptosis | Mdm2 MdmX conf | FLuc counter
O=[N+]([O-])c1ccc(Sc2cccc3cccnc23)c2cccnc12 | 86* | 65* | 3 | 27 | 35 | 56 | 56* | 50*
CSc1nc(NCc2ccco2)c2ccccc2n1 | 7 | 6 | 12 | 6 | 8 | . | . | .
C/C(=N\NC(=O)c1cccc(S(=O)(=O)N2CCCC2)c1)c1ccco1 | -2 | -23 | -2 | -2 | -9 | -10 | . | .
COc1ccc(C(C)NCCC(c2ccc(OC(C)C)cc2)c2ccccc2OC)cc1 (centres undefined) | ? | 99* | 104* | 1 | 17 | 82* | 69* | 56*
COc1ccc2oc(/C=C/N(C)C)c(C(=O)c3ccc(Cl)cc3)c2c1 | 11 | 79* | 40 | 31 | 20 | -4 | 26 | .
NC(=O)c1c(NC(=O)Cn2cnc([N+](=O)[O-])n2)sc2c1CCCC2 | 51 | 14 | . | -2 | 0 | -5 | . | .
COc1ccc2c(CC(=O)Nc3ncc(C)s3)coc2c1 | -16 | 66* | 52 | -1 | 19 | 40 | 66* | +
CCN(C[C@H]1N[C@@](CC)(C(=O)OC)[C@H]2C(=O)N(Cc3ccccc3)C(=O)[C@@H]12)S(=O)(=O)c1ccc(C)cc1 | . | 8 | -4 | . | -7 | -4 | . | .
CC(=O)c1ccc(NS(=O)(=O)c2ccc(-c3cnc(C4CC4)o3)cc2)cc1 | -14 | 17 | . | 0 | 0 | . | . | .
O=C(CS(=O)(=O)Cc1ccccc1)Nc1nc2c(s1)CCCC2 | -2 | 19 | -2 | 3 | 12 | 3 | . | .
CC[C@H](C)[C@H]1O[C@]2(CC[C@@H]1C)C[C@@H]1C[C@@H](CC=C(C)[C@@H](O[C@H]3C[C@H](OC)[C@@H](O[C@H]4C[C@H](OC)[C@@H](O)[C@H](C)O4)[C@H](C)O3)[C@@H](C)C=CC=C3CO[C@@H]4[C@H](O)C(C)=C[C@@H](C(=O)O1)[C@]34O)O2 | . | 100* | 103* | . | 9 | 87* | 23 | .
Cc1cccc2cc(C(c3nnnn3Cc3ccccc3)N3CCN(c4ccccc4)CC3)c(=O)[nH]c12 (centres undefined) | 7 | -10 | -1 | -3 | 17 | -1 | . | .
CCCn1cc(S(=O)(=O)c2ccc(C)cc2)c(=O)c2cc(OC)ccc21 | 2 | 13 | 7 | 1 | 16 | 1 | . | .
O=C(CCc1n[nH]c(=O)[nH]c1=O)Nc1cccc([N+](=O)[O-])c1 | -1 | -40 | -4 | 1 | 1 | -7 | . | .
CCN(CC)c1ccc(/C=N/n2c(C)cc(C)cc2=O)cc1 | -1 | 6 | . | -2 | 19 | 4 | . | .
CCOc1ccc(N(Cc2cc3ccc(C)cc3[nH]c2=O)S(=O)(=O)c2ccccc2)cc1 | 8 | 59* | -14 | -7 | 5 | 5 | 58* | 55*
CN(C)CCNC(=O)C(=O)C1C(=O)Nc2ccccc21 (centres undefined) | -2 | 0 | 0 | 1 | 12 | -6 | . | .
Cc1nc2ccc(NC(=O)c3nn(CC(C)C)c(=O)c4ccccc34)cc2s1 | 11 | 77* | 1 | -4 | 4 | -2 | 86* | 51*
Cc1cc2c(N=NC(=O)C3CC3c3ccccc3)c(O)[nH]c2cc1Br (centres undefined) | 28 | 54* | 12 | -1 | 14 | -2 | -8 | .
CC1CCN(c2c(NCc3ccc(C(=O)N4CCc5ccccc54)cc3)c(=O)c2=O)CC1 | 28 | 65* | 55 | -7 | 11 | 16 | 53* | 39*
COc1cc(/C=C2\SC(=S)N(CCC(=O)NC3CCCC3)C2=O)cc(OC)c1OC | 30 | 44 | -6 | 66 | 13 | -7 | . | .
CCOC(=O)c1c(NC(=O)CSc2nnc(-c3c[nH]c4ccccc34)n2C)sc2c1CCCC2 | 35 | 61* | 12 | -7 | -1 | 17 | 15 | .
Cc1cc(-c2ccc(S(=O)(=O)N(C)c3ccc(C)c(C)c3)s2)on1 | -2 | 56* | 71 | 12 | 22 | 15 | 54* | 47*
O=[N+]([O-])c1cc([N+](=O)[O-])c(Oc2cncc(Cl)c2)cc1NC1CCCCCCC1 | -11 | 74* | 39 | -2 | -4 | 5 | 40 | 83*
O=C(Nc1nc(-c2cccs2)cs1)c1ccc(S(=O)(=O)N2CCCCC2)cc1 | 6 | 38 | 19 | -1 | 12 | 4 | . | .
SMILES | T cruzi inh | Mdm2 MdmX PPI | CSC inhib | Calb FLC | NLRP3 yeast inh | Beta apoptosis | Mdm2 MdmX conf | FLuc counter
COc1ccc(/C=C/C(=O)NC(=S)NNC(=O)c2c(-c3ccccc3)noc2C)cc1 | -7 | 27 | 5 | 3 | 32 | 21 | . | .
O=C(NCCN1CCN(S(=O)(=O)c2ccc([N+](=O)[O-])cc2)CC1)C(=O)Nc1ccccc1 | 28 | 71* | 6 | 5 | 3 | 2 | 15 | .
COCC1CCN(Cc2nc(-c3cccs3)no2)C1 (centres undefined) | 4 | -33 | -8 | -7 | -4 | . | . | .
Cc1nc2ccc(Br)cn2c1C(=O)N/N=C\c1ccc(C(C)C)cc1 | -14 | 57* | ? | 0 | 11 | . | 48* | 64*
CN(C)CCN(C(=O)CCc1ccccc1)c1nc2c(F)cc(F)cc2s1 | 52 | -15 | 0 | -2 | 16 | -8 | . | .
CCN(CC)C(=O)c1ccc(Oc2ccc([N+](=O)[O-])cc2Cl)cc1 | 14 | 21 | 2 | -7 | 16 | 4 | . | .
OC(CNCC(c1ccc(Cl)cc1Cl)c1c[nH]c2ccccc12)c1ccccc1 (centres undefined) | 82* | 97* | 104* | 11 | 18 | 68 | 80* | 46*
CCn1c(=O)cc(SCC(=O)N(C)Cc2ccccc2)c2ccccc21 | 6 | 51* | -7 | 9 | 8 | 0 | 30 | .
COc1cccc(CN2CCN(Cc3cccc4c3OCO4)CC2CCO)c1 (centres undefined) | 33 | 8 | 6 | 2 | 22 | 6 | . | .
Cc1ccc(N(CC(O)CN(C)C)S(=O)(=O)c2ccccc2)cc1 (centres undefined) | 7 | -9 | -3 | -3 | -16 | 1 | . | .
Cc1oc2c(c1C(=O)c1ccc(Cl)cc1)C(=O)C(=O)c1ccccc1-2 | ? | . | . | 3 | . | . | . | .
O=C(O)CCn1c(=O)[nH]c(=O)n(CCC(=O)O)c1=O | 9 | 14 | -3 | -10 | 12 | -2 | . | .
COc1ccc2ccccc2c1-c1sc(Nc2ccccc2)n[n+]1-c1ccc(F)cc1 | 61* | 76* | 52 | 8 | 13 | 38 | 27 | .
COc1ccccc1/C=N/NC(=O)C(=O)Nc1ccccc1OC(F)(F)C(F)F | -18 | 22 | -5 | 5 | 19 | 1 | . | .
CCN(CC)S(=O)(=O)c1ccc(C(=O)OCC(=O)Nc2ccc(-c3nc4ccc(C)cc4s3)cc2)cc1 | 1 | 18 | -15 | -1 | -4 | 1 | . | .
O=c1[nH]c(CN2CCN(c3ccc(O)cc3)CC2)nc2scc(-c3ccc(Cl)cc3)c12 | 19 | 59* | 105* | 24 | 12 | 8 | 54* | 58*

Screening data from PubChem.
